Calls of active or inactive are those of the source. No cut-off for these calls is given here. Square brackets hold non-standard residues; d marks the D form. Peptide text beside a SMILES is read from it. Bip(2'-Et-4'-OMe) = CCc1cc(OC)ccc1-c1ccc(C[C@H](N)C(=O)O)cc1; Bip(2'-Me) = Cc1ccccc1-c1ccc(C[C@H](N)C(=O)O)cc1; αMePhe(2,6-F2) = C[C@](N)(Cc1c(F)cccc1F)C(=O)O; αMePhe(2-F) = C[C@](N)(Cc1ccccc1F)C(=O)O; Aib = CC(C)(N)C(=O)O
Experiments:
[1] = Agonist activity at VIP receptor; assay type: functional
[2] = system: Mus musculus; assay: Antidiabetic activity in insulin-resistant ob/ob mouse assessed as reduction in plasma glucose level at 30 nmol/kg, sc administered 30 mins before glucose infusion measured after 30 to 180 mins of glucose challenge by intraperitoneal glucose tolerance test; assay type: functional, organism-based
Summary of the method: (§1)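 Male ob/ob mice, 19 weeks old, 6 per group, randomized on fed glucose and body weight. After an 18 h fast, single sc dose in 1:1 propylene glycol/20 mM sodium phosphate pH 7.4 (0.1 mL/100 g) at -30 min. 2 g/kg glucose (50%) given ip at time 0. Tail bleeds at 0, 30, 60, 120 and 180 min into K-EDTA. Glucose measured on analyzer, insulin by ultrasensitive mouse ELISA. ANOVA with Dunnett's test versus vehicle.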

[3] = molecular target: T1, Parathyroid hormone/parathyroid hormone-related peptide receptor (Homo sapiens, UniProt Q03431); assay: Agonist activity at PTHR; assay type: functional
T1 sequence (Q03431 whole entry): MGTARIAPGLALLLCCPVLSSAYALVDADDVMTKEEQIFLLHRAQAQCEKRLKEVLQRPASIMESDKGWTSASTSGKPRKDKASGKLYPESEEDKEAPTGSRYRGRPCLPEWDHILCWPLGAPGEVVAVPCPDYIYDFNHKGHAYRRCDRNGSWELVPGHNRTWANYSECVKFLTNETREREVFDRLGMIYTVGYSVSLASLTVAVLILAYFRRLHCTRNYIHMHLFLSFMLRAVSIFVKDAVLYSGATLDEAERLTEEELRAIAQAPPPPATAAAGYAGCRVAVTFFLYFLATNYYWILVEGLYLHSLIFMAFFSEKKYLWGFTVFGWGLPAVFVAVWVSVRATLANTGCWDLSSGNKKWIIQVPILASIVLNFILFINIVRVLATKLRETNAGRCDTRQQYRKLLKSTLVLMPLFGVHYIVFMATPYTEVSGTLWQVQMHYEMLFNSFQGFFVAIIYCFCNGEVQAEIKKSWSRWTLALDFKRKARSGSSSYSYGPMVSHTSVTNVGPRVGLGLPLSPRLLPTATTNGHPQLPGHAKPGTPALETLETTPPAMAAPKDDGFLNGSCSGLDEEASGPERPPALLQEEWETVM

[4] = system: Canis familiaris; assay: Tmin in Beagle dog at 67 ug/kg, sc by LC-MS/MS analysis; assay type: ADME, organism-based, Canis lupus familiaris; conditions: in vivo, 0.067 mg/kg
[5] = molecular target: T2, Gastric inhibitory polypeptide receptor (Homo sapiens, UniProt P48546); assay: Agonist activity at GIPR; assay type: functional
T2 sequence (P48546 whole entry): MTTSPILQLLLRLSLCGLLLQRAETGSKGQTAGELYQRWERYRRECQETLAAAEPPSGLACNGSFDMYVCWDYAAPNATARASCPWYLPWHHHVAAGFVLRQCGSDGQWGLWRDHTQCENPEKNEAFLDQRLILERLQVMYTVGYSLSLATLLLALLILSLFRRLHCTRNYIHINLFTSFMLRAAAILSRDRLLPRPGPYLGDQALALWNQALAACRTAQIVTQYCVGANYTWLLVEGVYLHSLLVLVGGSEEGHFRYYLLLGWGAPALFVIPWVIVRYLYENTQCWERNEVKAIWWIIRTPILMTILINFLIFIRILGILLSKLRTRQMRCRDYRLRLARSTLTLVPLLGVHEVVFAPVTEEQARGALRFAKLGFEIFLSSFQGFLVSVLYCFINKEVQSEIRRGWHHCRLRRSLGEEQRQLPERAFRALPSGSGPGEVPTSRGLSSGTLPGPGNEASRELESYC

[6] = system: Mus musculus; assay: Antidiabetic activity in insulin-resistant ob/ob mouse assessed as reduction in plasma glucose level at 300 nmol/kg, sc administered 30 mins before glucose infusion measured after 30 to 180 mins of glucose challenge by intraperitoneal glucose tolerance test; assay type: functional, organism-based; summary of the method: as §1
[7] = molecular target: Glucagon-like peptide 1 receptor (Homo sapiens, UniProt P43220); assay: Agonist activity at human GLP1R expressed in CHO cells assessed as stimulation of intracellular [3H]cAMP accumulation after 30 mins by scintillation proximity assay; assay type: functional, cell-based
Glucagon-like peptide 1 receptor (Homo sapiens, UniProt P43220), sequence (P43220 whole entry): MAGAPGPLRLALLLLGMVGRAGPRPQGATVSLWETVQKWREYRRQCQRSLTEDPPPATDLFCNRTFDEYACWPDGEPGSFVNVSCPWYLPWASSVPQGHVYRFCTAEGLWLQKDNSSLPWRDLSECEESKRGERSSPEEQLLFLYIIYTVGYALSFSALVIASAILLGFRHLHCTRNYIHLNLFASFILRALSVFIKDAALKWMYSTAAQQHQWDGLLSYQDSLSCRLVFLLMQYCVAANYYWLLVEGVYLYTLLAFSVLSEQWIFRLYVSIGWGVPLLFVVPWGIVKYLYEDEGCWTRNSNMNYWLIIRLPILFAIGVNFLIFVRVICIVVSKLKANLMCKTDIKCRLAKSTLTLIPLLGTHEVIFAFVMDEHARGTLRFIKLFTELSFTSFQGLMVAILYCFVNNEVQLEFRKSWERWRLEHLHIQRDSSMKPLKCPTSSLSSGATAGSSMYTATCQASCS
Summary of the method: (§2)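 CHO cells stably expressing human or mouse GLP-1R, grown in F-12 with 10% FBS plus Geneticin (0.4 mg/mL human, 1 mg/mL mouse), plated 2×10^4/well overnight. Half-log dilutions made in DMSO, then in DPBS with 0.1 mM IBMX and 0.05% BSA (final 1% DMSO). Cells exposed 30 min. cAMP read by SPA and converted to pmol via standard curve. Duplicates, at least three separate runs.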

[8] = molecular target: Glucagon receptor (Homo sapiens, UniProt P47871); assay: Agonist activity at glucagon receptor; assay type: functional
Glucagon receptor, sequence (P47871 whole entry): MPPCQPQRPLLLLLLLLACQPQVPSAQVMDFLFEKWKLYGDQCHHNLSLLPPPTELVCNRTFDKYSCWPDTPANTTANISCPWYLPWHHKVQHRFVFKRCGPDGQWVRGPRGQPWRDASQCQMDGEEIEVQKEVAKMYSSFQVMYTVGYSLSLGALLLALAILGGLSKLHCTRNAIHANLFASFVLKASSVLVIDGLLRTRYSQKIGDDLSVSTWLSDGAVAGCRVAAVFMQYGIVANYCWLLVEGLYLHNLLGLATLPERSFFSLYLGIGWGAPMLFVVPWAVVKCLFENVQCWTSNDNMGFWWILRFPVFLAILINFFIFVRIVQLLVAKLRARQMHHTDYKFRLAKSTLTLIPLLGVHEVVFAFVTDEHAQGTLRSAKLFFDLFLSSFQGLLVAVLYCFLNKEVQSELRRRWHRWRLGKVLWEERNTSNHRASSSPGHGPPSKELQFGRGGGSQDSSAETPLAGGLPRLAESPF

[9] = Cmax in insulin-resistant ob/ob mouse at 300 nmol/kg, sc up to 24 hrs by LC-MS/MS analysis; assay type: ADME, organism-based; design: dose 300 nmol/kg, route subcutaneous; conditions: in vivo
Summary of the method: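 ob/ob mice dosed sc at 300 nmol/kg in 1:1 propylene glycol/20 mM sodium phosphate pH 7.4. Plasma sampled at 1, 2, 4, 6, 8 and 24 h and quantified by LC-MS/MS.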

[10] = system: Mus musculus; assay: Antidiabetic activity in insulin-resistant ob/ob mouse assessed as increase in plasma insulin level at 300 nmol/kg, sc administered 30 mins before glucose infusion measured after 60 mins of glucose challenge by intraperitoneal glucose tolerance test; assay type: functional, organism-based; summary of the method: as §1
[11] = system: Mus musculus; assay: Antidiabetic activity in insulin-resistant ob/ob mouse assessed as increase in plasma insulin level at 30 nmol/kg, sc administered 30 mins before glucose infusion measured after 30 to 180 mins of glucose challenge by intraperitoneal glucose tolerance test; assay type: functional, organism-based; summary of the method: as §1
[12] = system: Mus musculus; assay: Antidiabetic activity in insulin-resistant ob/ob mouse assessed as increase in plasma insulin level at 300 nmol/kg, sc administered 30 mins before glucose infusion measured after 30 mins of glucose challenge by intraperitoneal glucose tolerance test; assay type: functional, organism-based; summary of the method: as §1
[13] = molecular target: T3, Glucagon-like peptide 1 receptor (Mus musculus, UniProt O35659); assay: Agonist activity at mouse GLP1R expressed in CHO cells assessed as stimulation of intracellular [3H]cAMP accumulation by scintillation proximity assay; assay type: functional, cell-based; summary of the method: as §2
T3 sequence (O35659 whole entry): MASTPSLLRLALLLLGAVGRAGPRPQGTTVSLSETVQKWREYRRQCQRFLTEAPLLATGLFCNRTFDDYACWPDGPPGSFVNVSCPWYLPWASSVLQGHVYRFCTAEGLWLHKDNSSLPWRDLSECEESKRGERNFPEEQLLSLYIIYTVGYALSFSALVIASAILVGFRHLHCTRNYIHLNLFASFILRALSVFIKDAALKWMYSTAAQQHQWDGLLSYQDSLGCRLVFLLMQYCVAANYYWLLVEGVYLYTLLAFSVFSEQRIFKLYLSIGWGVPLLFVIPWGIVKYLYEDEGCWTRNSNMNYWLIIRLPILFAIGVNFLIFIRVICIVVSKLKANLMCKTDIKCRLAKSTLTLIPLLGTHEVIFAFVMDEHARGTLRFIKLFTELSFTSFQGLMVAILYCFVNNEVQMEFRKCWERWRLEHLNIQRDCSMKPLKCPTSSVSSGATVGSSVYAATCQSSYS

[14] = Agonist activity at PACAP receptor; assay type: functional
[15] = Mean residence time in Beagle dog at 67 ug/kg, sc by LC-MS/MS analysis; assay type: ADME, organism-based, Canis lupus familiaris; conditions: in vivo, 0.067 mg/kg
[16] = Half life in patient with type 2 diabetes at 2.5 to 25 nmol, iv administered as bolus dose; assay type: ADME, organism-based; conditions: human, in vivo

| SMILES | Tmin [4] [h] | Activity [6] | EC50 [7] [nM] | Cmax [9] [nM] | Activity [10] | Activity [12] | EC50 [13] [µM] | further results |
| --- | --- | --- | --- | --- | --- | --- | --- | --- |
| CCc1cc(OC)ccc1-c1ccc(C[C@H](NC(=O)[C@H](CC(=O)O)NC(=O)[C@H](CO)NC(=O)[C@@H](NC(=O)[C@](C)(Cc2ccccc2F)NC(=O)[C@@H](NC(=O)CNC(=O)[C@H](CCC(=O)O)NC(=O)C(C)(C)NC(=O)[C@@H](N)Cc2cnc[nH]2)[C@@H](C)O)[C@@H](C)O)C(=O)N[C@@H](Cc2ccc(-c3ccccc3C)cc2)C(N)=O)cc1 (H-H[Aib]EGT[αMePhe(2-F)]TSD[Bip(2'-Et-4'-OMe)][Bip(2'-Me)]-NH2) | 8 | Active | 0.087 | > 2000 | Active | Active | 0.0024 | EC50 [1]: > 10 µM; IC50 [1]: > 10 µM; Activity [2]: Active; EC50 [3]: > 10 µM; IC50 [3]: > 10 µM; EC50 [5]: > 10 µM; IC50 [5]: > 10 µM; EC50 [8]: > 10 µM; IC50 [8]: > 10 µM; Activity [11]: Active; EC50 [14]: > 10 µM; IC50 [14]: > 10 µM |
| CCc1cc(OC)ccc1-c1ccc(C[C@H](NC(=O)[C@H](CC(=O)O)NC(=O)[C@H](CO)NC(=O)[C@@H](NC(=O)[C@](C)(Cc2c(F)cccc2F)NC(=O)[C@@H](NC(=O)CNC(=O)[C@H](CCC(=O)O)NC(=O)C(C)(C)NC(=O)[C@@H](N)Cc2cnc[nH]2)[C@@H](C)O)[C@@H](C)O)C(=O)N[C@@H](Cc2ccc(-c3ccccc3C)cc2)C(N)=O)cc1 (H-H[Aib]EGT[αMePhe(2,6-F2)]TSD[Bip(2'-Et-4'-OMe)][Bip(2'-Me)]-NH2) | 24 | Active | 0.12 | > 2000 | Active | Active | 0.0008 | MRT [15]: 20 h |
| CC[C@H](C)[C@H](NC(=O)[C@H](Cc1ccccc1)NC(=O)[C@H](CCC(=O)O)NC(=O)[C@H](CCCCN)NC(=O)[C@H](C)NC(=O)[C@H](C)NC(=O)[C@H](CCC(N)=O)NC(=O)CNC(=O)[C@H](CCC(=O)O)NC(=O)[C@H](CC(C)C)NC(=O)[C@@H](NC(=O)[C@H](CO)NC(=O)[C@H](CO)NC(=O)[C@@H](NC(=O)[C@H](CC(=O)O)NC(=O)[C@H](CO)NC(=O)[C@@H](NC(=O)[C@H](Cc1ccccc1)NC(=O)[C@@H](NC(=O)CNC(=O)[C@H](CCC(=O)O)NC(=O)[C@H](C)NC(=O)[C@@H](N)Cc1cnc[nH]1)[C@@H](C)O)[C@@H](C)O)C(C)C)[C@@H](C)O)C(=O)N[C@@H](C)C(=O)N[C@@H](Cc1c[nH]c2ccccc12)C(=O)N[C@@H](CC(C)C)C(=O)N[C@H](C(=O)N[C@@H](CCCCN)C(=O)NCC(=O)N[C@@H](CCCN=C(N)N)C(N)=O)C(C)C | – | – | 0.034 | – | – | – | – | half-life [16]: 2 min |

— ChEMBL document CHEMBL1156009, “Eleven amino acid glucagon-like peptide-1 receptor agonists with antidiabetic activity” (J Med Chem, 2009)
